Experimental findings from ChEMBL document CHEMBL1156308 (J Med Chem, 2010) are described below.

Data set [1] in a line: Biodistribution in baboon whole brain at 340 mg, iv after 30 mins. The class given is ADME, organism-based. The following applies: papio hamadryas, read-out: Drug uptake. In outline:
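Brain PET was acquired for 90 min after i.v. [11C]-labeled drug in anesthetized baboons (ketamine 10 mg/kg i.m.; O2/N2O/isoflurane 1–4%). The whole-brain ROI TAC is reported as %ID/cc. µg/ml was estimated assuming a 20 mg/kg dose, a 17 kg baboon, and that the signal is intact drug. Arterial blood was sampled over 90 min.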

Data set [2] can be described thus: Biodistribution in baboon whole brain at 340 mg, iv after 90 mins. The class given is ADME, organism-based. The following applies: papio hamadryas, read-out: Drug uptake. In a few lines:
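Brain PET ran 90 min after i.v. [11C]-labelled drug in anaesthetised baboons. Whole-brain regions of interest gave time-activity curves in %ID/cc. µg/ml values were estimated from baboon weight (17 kg) and the recommended human daily dose per kg, assuming signal comes from intact drug.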

Data set [3] can be described thus: Biodistribution in baboon liver at 340 mg, iv after 90 mins. It counts as ADME, organism-based. The conditions noted are these: papio hamadryas, read-out: Drug uptake. In outline:
(§1)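 Four anesthetized baboons were given ketamine 10 mg/kg i.m., with anesthesia held on O2, N2O and isoflurane 1–4%. They received a micro dose of the [11C]-labeled drug i.v. via a radial arm vein, followed by torso PET. TACs came from manually drawn organ ROIs and are reported as %ID/cc. µg/ml values were estimated from a 20 mg/kg dose and a 17 kg baboon, assuming the signal is intact drug.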

Data set [4] is described as follows: Biodistribution in baboon liver at 340 mg, iv after 60 mins. It counts as ADME, organism-based. The conditions noted are these: papio hamadryas, read-out: Drug uptake. In outline:
as §1

Data set [5] is described as follows: Biodistribution in baboon kidney cortex at 340 mg, iv after 30 mins. It counts as ADME, organism-based. The conditions noted are these: papio hamadryas, read-out: Drug uptake. In a few lines:
as §1

Data set [6] can be described thus: Biodistribution in baboon liver at 340 mg, iv after 15 mins. The class given is ADME, organism-based. The following applies: papio hamadryas, read-out: Drug uptake. In a few lines: as §1
Data set [7] in a line: Biodistribution in baboon plasma at 340 mg, iv after 90 mins. It counts as ADME, organism-based. The following applies: papio hamadryas, read-out: Drug uptake. In outline:
(§2)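 Anaesthetised baboons received [11C]-labelled drug i.v. (radial arm vein) by PET protocol. Arterial blood was drawn from a popliteal catheter every 5 s for 2 min, then at 2–90 min. Plasma activity is given as %ID/cc. µg/ml values were estimated from the human daily dose per kg scaled to a 17 kg baboon, assuming signal comes from intact drug.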

The nature of data set [8]: Biodistribution in baboon lung at 340 mg, iv after 30 mins. The conditions noted are these: papio hamadryas, read-out: Drug uptake. It counts as ADME, organism-based. In a few lines: as §1
A short description of data set [9]: Biodistribution in baboon heart at 340 mg, iv after 15 mins. The class given is ADME, organism-based. The following applies: papio hamadryas, read-out: Drug uptake. In outline: as §1
Data set [10] can be described thus: Biodistribution in baboon kidney cortex at 340 mg, iv after 90 mins. It counts as ADME, organism-based. The conditions noted are these: papio hamadryas, read-out: Drug uptake. In outline: as §1
Data set [11] in a line: Biodistribution in baboon kidney medulla at 340 mg, iv after 90 mins. The class given is ADME, organism-based. The following applies: papio hamadryas, read-out: Drug uptake. In outline:
as §1

Data set [12] can be described thus: Biodistribution in baboon plasma at 340 mg, iv after 60 mins. It counts as ADME, organism-based. The following applies: papio hamadryas, read-out: Drug uptake. In outline:
as §2

Data set [13] can be described thus: Biodistribution in baboon lung at 340 mg, iv after 15 mins. It counts as ADME, organism-based. The following applies: papio hamadryas, read-out: Drug uptake. In a few lines: as §1
Data set [14] in a line: Biodistribution in baboon kidney medulla at 340 mg, iv after 30 mins. It counts as ADME, organism-based. The conditions noted are these: papio hamadryas, read-out: Drug uptake. In outline:
as §1

The nature of data set [15]: Biodistribution in baboon kidney cortex at 340 mg, iv after 60 mins. The class given is ADME, organism-based. The following applies: papio hamadryas, read-out: Drug uptake. In a few lines:
as §1

A short description of data set [16]: Biodistribution in baboon heart at 340 mg, iv after 60 mins. The class given is ADME, organism-based. The following applies: papio hamadryas, read-out: Drug uptake. In a few lines:
as §1

Data set [17] in a line: Biodistribution in baboon whole brain at 340 mg, iv after 60 mins. The class given is ADME, organism-based. The conditions noted are these: papio hamadryas, read-out: Drug uptake. In a few lines: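 Baboons were anesthetized with ketamine 10 mg/kg i.m., then maintained on O2, N2O and isoflurane 1–4%. The [11C]-labeled drug was given i.v. as a micro dose through a radial arm vein. PET was acquired for 90 min. Whole-brain ROI time-activity curves were read in %ID/cc, and µg/ml was estimated assuming a 20 mg/kg dose, a 17 kg baboon and signal from intact drug.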

A short description of data set [18]: Biodistribution in baboon kidney medulla at 340 mg, iv after 60 mins. The class given is ADME, organism-based. The following applies: papio hamadryas, read-out: Drug uptake. In outline:
as §1

Data set [19] in a line: Biodistribution in baboon liver at 340 mg, iv after 30 mins. The following applies: papio hamadryas, read-out: Drug uptake. The class given is ADME, organism-based. In outline:
as §1

The nature of data set [20]: Biodistribution in baboon kidney medulla at 340 mg, iv after 15 mins. The class given is ADME, organism-based. The conditions noted are these: papio hamadryas, read-out: Drug uptake. In outline:
as §1

Data set [21] can be described thus: Biodistribution in baboon heart at 340 mg, iv after 90 mins. The class given is ADME, organism-based. The following applies: papio hamadryas, read-out: Drug uptake. In outline: as §1
Data set [22] in a line: Biodistribution in baboon heart at 340 mg, iv after 30 mins. The following applies: papio hamadryas, read-out: Drug uptake. The class given is ADME, organism-based. In outline:
as §1

The nature of data set [23]: Biodistribution in baboon kidney cortex at 340 mg, iv after 15 mins. The following applies: papio hamadryas, read-out: Drug uptake. The class given is ADME, organism-based. In a few lines:
as §1

Data set [24] is described as follows: Biodistribution in baboon plasma at 340 mg, iv after 15 mins. The following applies: papio hamadryas, read-out: Drug uptake. The class given is ADME, organism-based. In a few lines:
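Anesthetised baboons (ketamine 10 mg/kg i.m.; oxygen, nitrous oxide and isoflurane 1–4% during scanning) got a micro dose of [11C]-labelled drug i.v. via a radial arm vein; arterial blood was sampled serially over 90 min. Plasma %ID/cc was converted to µg/ml from the listed dose over a 17 kg baboon, assuming the signal is intact drug.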

The nature of data set [25]: Biodistribution in baboon lung at 340 mg, iv after 60 mins. The conditions noted are these: papio hamadryas, read-out: Drug uptake. The class given is ADME, organism-based. In outline:
as §1

Data set [26] can be described thus: Biodistribution in baboon lung at 340 mg, iv after 90 mins. It counts as ADME, organism-based. The following applies: papio hamadryas, read-out: Drug uptake. In a few lines:
as §1

The nature of data set [27]: Biodistribution in baboon plasma at 340 mg, iv after 30 mins. The class given is ADME, organism-based. The conditions noted are these: papio hamadryas, read-out: Drug uptake. In outline:
as §2

The nature of data set [28]: Biodistribution in human CSF at 8.5 mg/kg, po after 2 hrs. The class given is ADME, organism-based, Cerebrospinal fluid. The arrangement: dose 8.5 mg/kg, route oral. The conditions noted are these: read-out: Drug uptake.
Data set [29] in a line: Biodistribution in human CSF at 108.7 mg, po after 1 hr. The class given is ADME, organism-based, Cerebrospinal fluid. The conditions noted are these: read-out: Drug uptake.
Data set [30] can be described thus: Plasma protein binding in baboon. The class given is ADME, cell-free. The conditions noted are these: papio hamadryas, read-out: PPB (converted). In a few lines:
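[11C]-labelled drug was incubated 10 min at room temperature in pooled plasma from at least 4 baboons. Total radioactivity was counted, then the sample was ultrafiltered by centrifugation (10 min) and the filtrate counted. Result is expressed as % free fraction in plasma.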

Data set [31] can be described thus: Biodistribution in ip dosed cat brain. The conditions noted are these: in vivo. The class given is ADME, organism-based, Felis catus.
Data set [32] can be described thus: Lipophilicity, log D of the compound. The class given is physicochemical. The conditions noted are these: octanol/water.

For `N[11C](=O)c1cnccn1`, the concentration at 0.5 h is 21000 ng/mL in [1]; 16600 ng/mL in [5]; 26500 ng/mL in [8]; 474000 ng/mL in data set [14]; 27000 ng/mL in [19]; 61500 ng/mL in data set [22]. In addition, the concentration at 0.5 h in [27] was 14600 ng/mL. Moreover, the concentration at 1.5 h in data set [2] stood at 13700 ng/mL; in data set [3], 19200 ng/mL; in data set [7], 9040 ng/mL; in [10], 9930 ng/mL; in data set [11], 229000 ng/mL; in data set [21] it was 59500 ng/mL. Besides, in data set [26], the concentration at 1.5 h turned out to be 18600 ng/mL. Besides, the concentration at 1 h in data set [4] was 22000 ng/mL; in data set [12] it was 11200 ng/mL; in data set [15], 12600 ng/mL; in data set [16], 57600 ng/mL; in data set [17], 15700 ng/mL; in [18], 343000 ng/mL. Further, the concentration at 1 h in data set [25] amounted to 22200 ng/mL. The concentration at 0.25 h in data set [6] turned out to be 36100 ng/mL; in data set [9] it was 67800 ng/mL; in data set [13], 35000 ng/mL; in data set [20] it was 617000 ng/mL; in data set [23], 20500 ng/mL; in [24] it was 22000 ng/mL.

`NNC(=O)c1ccncc1` [ISONIAZID]: in [28], the concentration at 2 h stood at 1900 ng/mL. The concentration at 1 h in data set [29] came to 310 ng/mL. For the same compound, the fraction unbound in data set [30] is 0.0537. In data set [31], the Drug uptake came out at 0.02 µg/g.

The compound `NC(=O)c1cnccn1` [PYRAZINAMIDE] returned a logD in data set [32] of -0.41. In data set [30], the fraction unbound was 0.0868.

On to `CO[C@H]1/C=C/O[C@@]2(C)Oc3c(C)c(O)c4c(O)c(c(/C=N/N5CCN(C)CC5)c(O)c4c3C2=O)NC(=O)/C(C)=C\C=C\[C@H](C)[C@H](O)[C@@H](C)[C@@H](O)[C@@H](C)[C@H](OC(C)=O)[C@@H]1C` [RIFAMPIN], for which the fraction unbound in data set [30] is 0.727.
